# Assay results of several laboratories.
# Lines come from different studies, so protocols differ.
# Target: Homeodomain-interacting protein kinase 1 (HIPK1, Homo sapiens, UniProt Q86Z02)
Structure (SMILES),observed,technique,tested at,remaining binding [%]
C[C@@H]1CCN(c2nccc(-c3cnn4ncccc34)n2)C1,binding,,1 µM,52
COc1ccc2cc(OCC3(C(=O)O)CN(C(=O)c4ccc(F)cc4)C3)ccc2c1,cell-free assay,competition with immobilised ligand,1 µM,100
COc1cc(Nc2nccc(-c3cnn4nc(OC)ccc34)n2)cc(C(F)(F)F)c1,binding,competition with immobilised ligand,1 µM,31
COc1ccc2c(c1)O[C@@H](c1ccc(OC)c(OC)c1)C[C@H]2NC(=O)C1(c2ccc3c(c2)OC(F)(F)O3)CC1,cell-free assay,competition with immobilised ligand,1 µM,86
CN(C)c1nccc(-c2cnn3ncccc23)n1,binding,,1 µM,55
Cc1c(C(=O)O)cc(-c2ccc(C3CCNCC3)cc2)c2ccc(-c3ccc(C(F)(F)F)cc3)cc12,binding,competition with immobilised ligand,1 µM,100
c1cncc(-c2cccc(Nc3nccc(NC4CCCCC4)n3)c2)c1,binding,competition with immobilised ligand,10 µM,56
CCCCN(CCCC)C(=O)CN1C[C@@H](c2cc(OC)c3c(c2)OCO3)[C@H](C(=O)O)[C@H]1CC(C)(C)CCC,cell-free assay,competition with immobilised ligand,1 µM,77.3
O=C(c1ccc(Nc2ncc(Cl)c(-c3ccc(Cl)s3)n2)cc1)N1CCC(N2CCCC2)CC1,binding,competition with immobilised ligand,1 µM,1.3
FC(F)(F)Oc1cccc(-c2cnc3ccc(-c4ccncc4)nn23)c1,cell-free assay,competition with immobilised ligand,5 µM,0.15
O=C(NCCCN1CCOCC1)c1ccc(Nc2nccc(-c3cc4ccccc4s3)n2)cc1,binding,competition with immobilised ligand,1 µM,36
N[C@H]1CCN(c2nccc(-c3cnn4ncccc34)n2)C1,binding,,1 µM,54
COc1ncc2cc3ccccc3nc2c1C#N,cell-free assay,competition with immobilised ligand,5 µM,81
FC(F)(F)c1ccc2c(c1)nc(-c1cccnc1)n2C1CC1,cell-free assay,competition with immobilised ligand,1 µM,100
COc1cnc(Nc2cccc(S(N)(=O)=O)c2)nc1N1CCN(c2ccccc2)C(=O)C1,binding,competition with immobilised ligand,1 µM,79
Cc1cnn2ncc(-c3ccnc(N(C)C)n3)c2c1,binding,,1 µM,39
O=C(NS(=O)(=O)c1ccc(NCC2CCOCC2)c([N+](=O)[O-])c1)c1ccc(N2CCN(Cc3ccc(C(F)(F)F)cc3-c3ccc(Cl)cc3)CC2)cc1Oc1cnc2[nH]ccc2c1,cell-free assay,competition with immobilised ligand,1 µM,84
COc1ccnn2ncc(-c3ccnc(N(C)C)n3)c12,binding,,1 µM,55
C=CC(=O)N1CCC(C(=O)NCC(=O)N2CCN(c3nc(-c4cnc(N)nc4C(F)F)nc(N4CCOCC4)n3)CC2)CC1,binding,competition with immobilised ligand,1 µM,97
O=C(c1ccc(Nc2ncc(Cl)c(-c3cc4ccccc4s3)n2)cc1)N1CCC(N2CCCC2)CC1,binding,competition with immobilised ligand,1 µM,1.4
O=C(NCC1CCOCC1)c1n[nH]cc1NC(=O)c1c(F)cccc1F,binding,competition with immobilised ligand,1 µM,69
